# Results taken from ChEMBL document CHEMBL5321284, “Discovery of a First-in-Class Degrader for the Lipid Kinase PIKfyve” (J Med Chem, 2023).
# The source made the active and inactive calls. The rule behind the calls is not given here.
# Experiments:
# [1] = target: T1, von Hippel-Lindau disease tumor suppressor/1-phosphatidylinositol 3-phosphate 5-kinase (Homo sapiens) (UniProt Q9Y2I7+P40337); experiment: PROTAC activity at VHL/PIKfyve in human 22RV1 cells assessed as downregulation of PIKfyve expression at 10 to 3000 nM measured after 24 hrs by immunoblot analysis; assay type: cell-based; conditions: dose 10-3000 nM
# T1 sequence (P40337 whole entry partner): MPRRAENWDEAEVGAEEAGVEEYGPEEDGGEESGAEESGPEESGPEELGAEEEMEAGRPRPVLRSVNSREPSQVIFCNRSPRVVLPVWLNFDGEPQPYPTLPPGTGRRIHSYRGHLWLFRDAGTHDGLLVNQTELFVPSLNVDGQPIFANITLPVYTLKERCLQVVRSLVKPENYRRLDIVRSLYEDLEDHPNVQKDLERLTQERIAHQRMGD
# T1 sequence (Q9Y2I7 2-2098 limits assumed): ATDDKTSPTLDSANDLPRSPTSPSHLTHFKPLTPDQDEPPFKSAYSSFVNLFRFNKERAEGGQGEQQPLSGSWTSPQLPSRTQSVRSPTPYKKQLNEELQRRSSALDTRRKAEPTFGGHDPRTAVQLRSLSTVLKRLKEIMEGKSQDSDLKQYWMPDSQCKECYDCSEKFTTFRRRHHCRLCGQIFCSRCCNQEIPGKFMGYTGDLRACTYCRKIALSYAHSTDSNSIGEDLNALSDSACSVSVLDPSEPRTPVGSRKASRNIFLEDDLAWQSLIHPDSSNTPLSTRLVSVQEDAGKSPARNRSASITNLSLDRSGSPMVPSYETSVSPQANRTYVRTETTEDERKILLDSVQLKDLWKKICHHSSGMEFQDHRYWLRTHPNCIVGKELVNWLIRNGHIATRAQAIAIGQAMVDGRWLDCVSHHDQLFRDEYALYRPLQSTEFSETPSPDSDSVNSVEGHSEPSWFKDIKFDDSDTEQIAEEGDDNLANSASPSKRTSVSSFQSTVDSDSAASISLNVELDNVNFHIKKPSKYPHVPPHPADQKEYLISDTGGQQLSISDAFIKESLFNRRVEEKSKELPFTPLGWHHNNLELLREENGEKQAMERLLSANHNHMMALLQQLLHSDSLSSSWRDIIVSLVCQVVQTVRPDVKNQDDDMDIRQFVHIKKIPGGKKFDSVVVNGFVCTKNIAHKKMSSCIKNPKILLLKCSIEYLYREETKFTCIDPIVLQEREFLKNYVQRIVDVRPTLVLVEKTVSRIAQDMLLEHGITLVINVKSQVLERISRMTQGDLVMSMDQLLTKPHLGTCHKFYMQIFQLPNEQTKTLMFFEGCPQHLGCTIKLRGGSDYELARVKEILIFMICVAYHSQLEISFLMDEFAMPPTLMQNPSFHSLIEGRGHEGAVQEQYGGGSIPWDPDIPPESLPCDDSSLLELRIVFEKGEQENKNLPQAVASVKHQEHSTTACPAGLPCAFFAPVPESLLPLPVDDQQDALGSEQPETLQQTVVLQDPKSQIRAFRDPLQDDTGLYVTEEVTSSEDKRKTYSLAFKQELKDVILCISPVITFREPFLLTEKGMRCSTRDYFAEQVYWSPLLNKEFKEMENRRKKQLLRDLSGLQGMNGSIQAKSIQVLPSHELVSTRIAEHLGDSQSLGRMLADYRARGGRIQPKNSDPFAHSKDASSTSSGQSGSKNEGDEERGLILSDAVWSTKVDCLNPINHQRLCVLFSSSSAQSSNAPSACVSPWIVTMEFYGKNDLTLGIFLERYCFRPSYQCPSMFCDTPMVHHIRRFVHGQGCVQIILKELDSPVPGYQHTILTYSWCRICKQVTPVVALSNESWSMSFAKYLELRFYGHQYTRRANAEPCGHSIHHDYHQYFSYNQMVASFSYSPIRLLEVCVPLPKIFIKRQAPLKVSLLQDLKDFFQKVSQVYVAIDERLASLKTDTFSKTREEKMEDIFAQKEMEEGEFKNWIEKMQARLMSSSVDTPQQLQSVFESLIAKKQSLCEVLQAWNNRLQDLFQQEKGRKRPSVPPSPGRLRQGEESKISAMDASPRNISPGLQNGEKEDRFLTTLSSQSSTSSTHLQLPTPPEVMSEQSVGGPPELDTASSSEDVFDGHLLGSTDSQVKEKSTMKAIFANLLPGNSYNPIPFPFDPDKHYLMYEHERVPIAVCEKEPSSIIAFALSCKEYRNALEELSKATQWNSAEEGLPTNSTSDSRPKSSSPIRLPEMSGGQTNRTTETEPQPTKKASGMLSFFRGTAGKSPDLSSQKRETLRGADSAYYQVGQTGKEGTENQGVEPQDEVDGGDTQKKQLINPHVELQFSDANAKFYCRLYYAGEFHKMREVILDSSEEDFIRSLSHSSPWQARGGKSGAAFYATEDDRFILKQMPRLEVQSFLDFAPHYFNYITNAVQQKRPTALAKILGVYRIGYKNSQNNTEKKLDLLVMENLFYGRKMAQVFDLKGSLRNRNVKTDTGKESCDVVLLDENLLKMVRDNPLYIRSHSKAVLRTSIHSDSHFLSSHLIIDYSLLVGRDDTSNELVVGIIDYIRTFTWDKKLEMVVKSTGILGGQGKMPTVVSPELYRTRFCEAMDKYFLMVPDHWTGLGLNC
# Summary of the method: (§1)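 22RV1, LNCaP or PC3 cells given increasing concentrations for 24 h; RIPA lysates immunoblotted for PIKfyve with GAPDH loading control, ECL detection.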
# [2] = target: T1, von Hippel-Lindau disease tumor suppressor/1-phosphatidylinositol 3-phosphate 5-kinase (Homo sapiens); experiment: PROTAC activity at VHL/PIKfyve in human LNCaP cells assessed as downregulation of PIKfyve expression at 10 to 3000 nM measured after 24 hrs by immunoblot analysis; assay type: cell-based; conditions: dose 10-3000 nM; summary of the method: as §1
# [3] = target: T1, von Hippel-Lindau disease tumor suppressor/1-phosphatidylinositol 3-phosphate 5-kinase (Homo sapiens); experiment: PROTAC activity at VHL/PIKfyve in human PC-3 cells assessed as downregulation of PIKfyve expression at 10 to 3000 nM measured after 24 hrs by immunoblot analysis; assay type: cell-based; conditions: dose 10-3000 nM; summary of the method: as §1
# [4] = target: T1, von Hippel-Lindau disease tumor suppressor/1-phosphatidylinositol 3-phosphate 5-kinase (Homo sapiens); experiment: PROTAC activity at VHL/PIKfyve in human VCaP cells assessed as downregulation of PIKfyve expression at 300 nM measured after 4 hrs by TMT-labeled mass spectrometry; assay type: cell-based
# Summary of the method: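 VCaP cells plated 3×10^6 per well overnight, then DMSO or 300 nM for 4 h; TMT-labeled quantitative global proteomics, mass-spec quantification of PIKfyve and lipid kinases.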
# [5] = target: T1, von Hippel-Lindau disease tumor suppressor/1-phosphatidylinositol 3-phosphate 5-kinase (Homo sapiens); experiment: PROTAC activity at VHL/PIKfyve in human VCaP cells assessed as induction of PIKfyve degradation by measuring half life at 100 nM by immunoblot analysis; assay type: cell-based
# [6] = target: T1, von Hippel-Lindau disease tumor suppressor/1-phosphatidylinositol 3-phosphate 5-kinase (Homo sapiens); experiment: PROTAC activity at VHL/PIKfyve in human VCaP cells assessed as maximal induction of PIKfyve degradation incubated for 24 hrs by immunoblot analysis relative to control; assay type: cell-based
# Summary of the method: (§2)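 VCaP cells treated with increasing concentrations for 24 h; PIKfyve and GAPDH immunoblotted; percent remaining PIKfyve plotted to determine DC50 and Dmax.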
# [7] = target: T1, von Hippel-Lindau disease tumor suppressor/1-phosphatidylinositol 3-phosphate 5-kinase (Homo sapiens); experiment: PROTAC activity at VHL/PIKfyve in human VCaP cells assessed as induction of PIKfyve degradation at 1 uM incubated for 24 hrs by immunoblot analysis; assay type: cell-based
# Summary of the method: (§3)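 VCaP cells treated 24 h at 0.1 or 1.0 µM; percent PIKfyve degradation determined by immunoblotting.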
# [8] = target: T1, von Hippel-Lindau disease tumor suppressor/1-phosphatidylinositol 3-phosphate 5-kinase (Homo sapiens); experiment: PROTAC activity at VHL/PIKfyve in human VCaP cells assessed as induction of PIKfyve degradation at 0.1 uM incubated for 24 hrs by immunoblot analysis; assay type: cell-based; summary of the method: as §3
# [9] = target: T1, von Hippel-Lindau disease tumor suppressor/1-phosphatidylinositol 3-phosphate 5-kinase (Homo sapiens); experiment: PROTAC activity at VHL/PIKfyve in human VCaP cells assessed as induction of PIKfyve degradation at 0.1 to 1 uM incubated for 24 hrs by immunoblot analysis; assay type: cell-based; conditions: dose 0.1-1 µM
# Summary of the method: (§4)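 VCaP cells treated 24 h at 0.1 and 1 µM, with or without pretreatment by 1 µM bortezomib; PIKfyve and GAPDH immunoblotted.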
# [10] = target: T1, von Hippel-Lindau disease tumor suppressor/1-phosphatidylinositol 3-phosphate 5-kinase (Homo sapiens); experiment: PROTAC activity at VHL/PIKfyve in human VCaP cells assessed as induction of PIKfyve degradation incubated for 24 hrs by immunoblot analysis; assay type: cell-based; summary of the method: as §2
# [11] = target: T1, von Hippel-Lindau disease tumor suppressor/1-phosphatidylinositol 3-phosphate 5-kinase (Homo sapiens); experiment: PROTAC activity at VHL/PIKfyve in human VCaP cells assessed as induction of PIKfyve degradation at 0.1 to 1 uM incubated for 24 hrs in presence of proteasome inhibitor, bortezomib by immunoblot analysis; assay type: cell-based; conditions: dose 0.1-1 µM; summary of the method: as §4
# [12] = target: T1, von Hippel-Lindau disease tumor suppressor/1-phosphatidylinositol 3-phosphate 5-kinase (Homo sapiens); experiment: PROTAC activity at VHL/PIKfyve in human VCaP cells assessed as induction of PIKfyve degradation at 0.1 to 0.3 uM incubated for 24 hrs in presence of PIKfyve inhibitor, apilimod by immunoblot analysis; assay type: cell-based; conditions: dose 0.1-0.3 µM
# Summary of the method: (§5)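 VCaP cells given increasing concentrations of degrader with or without warhead 1 or VHL ligand VL285 for 24 h; immunoblot of PIKfyve and GAPDH.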
# [13] = target: T1, von Hippel-Lindau disease tumor suppressor/1-phosphatidylinositol 3-phosphate 5-kinase (Homo sapiens); experiment: PROTAC activity at VHL/PIKfyve in human VCaP cells assessed as induction of PIKfyve degradation at 0.1 to 0.3 uM incubated for 24 hrs in presence of VHL ligand, VL285 by immunoblot analysis; assay type: cell-based; conditions: dose 0.1-0.3 µM; summary of the method: as §5
# DU-145 [14] = experiment: Induction of massive cytoplasmic vacuolization in human RFP-labeled DU-145 cells incubated for 24 hrs; assay type: functional, cell-based; conditions: dose 100-3000 nM
# Summary of the method: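 RFP-labeled DU145 cells treated 24 h (300 nM shown); vacuole area per cell quantified from images.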
# PC-3 [15] = experiment: Inhibition of autophagy in human PC-3 cells assessed as increase in LC3A/B expression incubated for 24 hrs by immunoblot analysis; assay type: functional, cell-based; conditions: dose 10-3000 nM
# Summary of the method: (§6)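 22RV1, LNCaP or PC3 cells (5% CO2, 37 °C) exposed to increasing concentrations for 24 h; RIPA lysates with protease/phosphatase inhibitors, 4–12% Bis-Tris SDS-PAGE, PVDF, milk block, immunoblotted for PIKfyve and autophagy markers LC3A/B and p62, ECL detection.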
# LNCaP [16] = experiment: Inhibition of autophagy in human LNCaP cells assessed as increase in LC3A/B expression incubated for 24 hrs by immunoblot analysis; assay type: functional, cell-based; conditions: dose 10-3000 nM; summary of the method: as §6
# CWR22R [17] = experiment: Inhibition of autophagy in human 22Rv1 cells assessed as increase in LC3A/B expression incubated for 24 hrs by immunoblot analysis; assay type: functional, cell-based; conditions: dose 10-3000 nM; summary of the method: as §6
# PC-3 [18] = experiment: Inhibition of autophagy in human PC-3 cells assessed as increase in p62 expression incubated for 24 hrs by immunoblot analysis; assay type: functional, cell-based; conditions: dose 10-3000 nM; summary of the method: as §6
# LNCaP [19] = experiment: Inhibition of autophagy in human LNCaP cells assessed as increase in p62 expression incubated for 24 hrs by immunoblot analysis; assay type: functional, cell-based; conditions: dose 10-3000 nM; summary of the method: as §6
# CWR22R [20] = experiment: Inhibition of autophagy in human 22Rv1 cells assessed as increase in p62 expression incubated for 24 hrs by immunoblot analysis; assay type: functional, cell-based; conditions: dose 10-3000 nM; summary of the method: as §6
# VCaP [21] = experiment: Antiproliferative activity against human VCaP cells assessed as inhibition of cell proliferation incubated for 24 hrs followed by culturing in compound-free medium for 2 weeks by crystal violet staining based analysis; assay type: functional
# Summary of the method: (§7)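 VCaP cells exposed either 24 h then washed and chased 2 weeks in compound-free medium, or continuously for 2 weeks; long-term viability visualized by crystal violet staining; IC50 calculated for each condition.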
# VCaP [22] = experiment: Antiproliferative activity against human VCaP cells assessed as inhibition of cell proliferation incubated for 2 weeks by crystal violet staining based analysis; assay type: functional; conditions: 336 h; summary of the method: as §7
# VCaP [23] = experiment: Antiproliferative activity against human VCaP cells assessed as inhibition of cell proliferation incubated for 4 hrs followed by culturing in compound-free medium for 2 weeks by crystal violet staining based analysis; assay type: functional
# Summary of the method: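 VCaP cells treated 4 h, compound removed, then cultured 2 weeks in drug-free medium; long-term viability by crystal violet staining.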
# [24] = target: T1, von Hippel-Lindau disease tumor suppressor/1-phosphatidylinositol 3-phosphate 5-kinase (Homo sapiens); experiment: PROTAC activity at VHL/PIKfyve in human VCaP cells assessed as induction of PIKfyve degradation at 300 nM incubated for 4 hrs followed by culturing in compound-free medium for 72 hrs by immunoblot analysis; assay type: cell-based
# Summary of the method: (§8)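 VCaP cells treated 4 h, compounds removed, cultured 72 h in compound-free medium; whole cell lysates immunoblotted for PIKfyve, LC3A/B and GAPDH (RIPA lysis, 4–12% Bis-Tris gels, PVDF, ECL).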
# VCaP [25] = experiment: Inhibition of autophagy in human VCaP cells assessed as increase in LC3A/B expression at 300 nM incubated for 4 hrs followed by culturing in compound-free medium for 72 hrs by immunoblot analysis; assay type: functional, cell-based; summary of the method: as §8
# DU-145 [26] = experiment: Induction of massive cytoplasmic vacuolization in human RFP-labeled DU-145 cells at 300 nM incubated for 4 hrs; assay type: functional, cell-based
# Mus musculus = experiment: In vivo induction of PIKfyve degradation in tumor of LTL-331R-xenografted CB17 mouse assessed as downregulation of PIKfyve expression at 4 to 10 mg/kg, ip for 4 days by western blot analysis; assay type: functional, organism-based; conditions: dose 4-10 mg/kg, time 4.0 day
# Summary of the method: (§9)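 LTL-331R prostate cancer PDX; IP once daily for 3 days at 4 or 10 mg/kg in 5% DMSO/95% of 40% hydroxypropyl-β-cyclodextrin (freshly dissolved); tumors collected 24 h after last dose on day 4; whole tumor lysate immunoblotted for PIKfyve, LC3A/B, GAPDH, or TUNEL in situ cell death staining.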
# LTL-331R [27] = experiment: Antitumor activity against human LTL-331R xenografted in CB17 mouse assessed as induction of tumor cell death at 4 to 10 mg/kg, ip for 4 days by TUNEL assay; assay type: functional, organism-based; conditions: dose 4-10 mg/kg, time 4.0 day; summary of the method: as §9
# LTL-331R [28] = experiment: Antitumor activity against human LTL-331R xenografted in CB17 mouse assessed as inhibition of tumor cell proliferation at 15 mg/kg, ip at 5 days on and 2 days off regimen for 17 days by digital caliper analysis; assay type: functional, organism-based; conditions: time 17.0 day
# Summary of the method: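 LTL-331R PDX; once-daily IP dosing, 5 days on/2 days off for 17 days, vehicle 5% DMSO/95% of 40% hydroxypropyl-β-cyclodextrin; tumors measured at least twice weekly by caliper, volume (π/6)(L×W²); vehicle vs treated compared by two-tailed unpaired t test.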
compound,measurement,setting,value
Cc1cccc(/C=N/Nc2cc(N3CCOCC3)nc(OCCc3ccc(NC(=O)CCCCC(=O)N[C@H](C(=O)N4C[C@H](O)C[C@H]4C(=O)NCc4ccc(-c5scnc5C)cc4)C(C)(C)C)cc3)n2)c1,Activity,[1],Active
same,Activity,[2],Active
same,Activity,[3],Active
same,Activity,[4],Active
same,T1/2,[5],1.5 h
same,Activity,[6],97.9%
same,Activity,[7],91%
same,Activity,[8],97%
same,Activity,[9],Active
same,Activity,[10],Dose-Dependent Effect
same,Activity,[11],inactive
same,Activity,[12],inactive
same,Activity,[13],inactive
same,Activity,DU-145 [14],Dose-Dependent Effect
same,inhibition,PC-3 [15],Dose-Dependent Effect
same,inhibition,LNCaP [16],Dose-Dependent Effect
same,inhibition,CWR22R [17],Dose-Dependent Effect
same,inhibition,PC-3 [18],Dose-Dependent Effect
same,inhibition,LNCaP [19],Dose-Dependent Effect
same,inhibition,CWR22R [20],Dose-Dependent Effect
same,IC50,VCaP [21],522 nM
same,IC50,VCaP [22],55.9 nM
same,IC50,VCaP [23],1200 nM
same,Activity,[24],Active
same,inhibition,VCaP [25],Active
same,Activity,DU-145 [26],Active
same,Activity,Mus musculus,Active
same,Activity,LTL-331R [27],Active
same,Activity,LTL-331R [28],Active
